The source made the active and inactive calls.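 The calls were made as follows: active = glutamate fold shift at least 2 as enhancer or at most 0.5 as blocker, actives on both sides; inactive = the rest.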
Target: Metabotropic glutamate receptor 1 (Rattus norvegicus) (UniProt P23385)
Experiment: off-target mGlu1 activity of candidates – cell-based, calcium flux, rat, selectivity assay for mGlu4 PAM lead optimization, SAR follow-up (AID 623874)
Conditions: rat mGlu1 cells, Fluo-4 calcium flux, glutamate CRC shift; at 10 µM
In short: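 Material: cells loaded with Fluo-4 calcium indicator dye; Medium: HEPES-buffered HBSS plus probenecid, pH 7.3; Probe or stimulus: glutamate agonist; Dosing: single test compound dose, 10 µM final; Schedule: about 2.5 min compound pre-incubation before glutamate addition; Detection: Fluo-4 calcium fluorescence.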

Sequence of Metabotropic glutamate receptor 1 (Rattus norvegicus) (P23385 whole entry, looked up): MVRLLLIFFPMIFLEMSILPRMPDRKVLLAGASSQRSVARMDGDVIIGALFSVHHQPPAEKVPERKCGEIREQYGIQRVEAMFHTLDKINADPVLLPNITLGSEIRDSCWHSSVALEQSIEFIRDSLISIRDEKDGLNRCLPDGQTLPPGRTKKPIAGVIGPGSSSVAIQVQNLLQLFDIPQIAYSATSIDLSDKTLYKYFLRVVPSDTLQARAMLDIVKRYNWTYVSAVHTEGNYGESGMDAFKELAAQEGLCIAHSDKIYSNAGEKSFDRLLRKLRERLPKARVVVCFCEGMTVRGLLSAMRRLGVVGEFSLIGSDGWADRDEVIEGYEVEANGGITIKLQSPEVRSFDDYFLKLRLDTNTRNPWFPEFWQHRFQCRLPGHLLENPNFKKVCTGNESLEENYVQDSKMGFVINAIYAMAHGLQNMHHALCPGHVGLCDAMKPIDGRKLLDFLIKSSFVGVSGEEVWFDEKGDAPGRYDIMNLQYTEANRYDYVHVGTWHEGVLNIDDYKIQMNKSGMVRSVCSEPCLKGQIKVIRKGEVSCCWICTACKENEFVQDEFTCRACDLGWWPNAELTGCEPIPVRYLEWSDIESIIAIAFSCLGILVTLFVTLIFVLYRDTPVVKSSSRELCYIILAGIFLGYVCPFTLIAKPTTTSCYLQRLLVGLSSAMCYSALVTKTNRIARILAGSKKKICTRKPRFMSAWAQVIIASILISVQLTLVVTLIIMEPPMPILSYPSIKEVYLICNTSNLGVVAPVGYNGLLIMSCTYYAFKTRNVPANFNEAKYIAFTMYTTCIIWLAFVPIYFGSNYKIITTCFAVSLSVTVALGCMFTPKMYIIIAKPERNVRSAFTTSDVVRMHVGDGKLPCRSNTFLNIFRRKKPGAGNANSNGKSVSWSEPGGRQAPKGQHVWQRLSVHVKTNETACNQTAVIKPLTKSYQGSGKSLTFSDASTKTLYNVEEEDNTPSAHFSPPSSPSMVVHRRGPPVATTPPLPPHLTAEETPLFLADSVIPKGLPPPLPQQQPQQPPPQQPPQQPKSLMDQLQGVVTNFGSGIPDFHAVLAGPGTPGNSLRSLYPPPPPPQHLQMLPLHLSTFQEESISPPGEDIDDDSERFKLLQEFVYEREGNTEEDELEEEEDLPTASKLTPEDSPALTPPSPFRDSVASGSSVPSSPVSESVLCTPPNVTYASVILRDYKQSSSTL

In the case of `O=C(Nc1cccc(Cl)c1)c1ccccn1`, the fold shift is reported as 1.17 (inactive).
